Results: ChEMBL document CHEMBL1152800, “Aza-analogue dibenzepinone scaffolds as p38 mitogen-activated protein kinase inhibitors: design, synthesis, and biological data of inhibitors with improved physicochemical properties” (J Med Chem, 2009)
Values after ≈ are worked out from the molar mass of the structure shown. Values belong to the compound of their own block, whether it stands above or below them.

Legend:
[1] = target: Mitogen-activated protein kinase 14 (Homo sapiens, UniProt Q16539); assay: Inhibition of p38alpha MAPK by cell-free enzyme immunosorbent assay
[2] = Aqueous solubility in HCl/H2O at pH 1; assay type: physicochemical
[3] = Lipophilicity, CHI in methanol by fast-gradient HPLC; assay type: physicochemical
Summary of the method: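 Chromatographic hydrophobicity index measured by fast-gradient reversed-phase HPLC with methanol as organic modifier. The index is calculated from the compound's retention time. It approximates the volume percentage of methanol needed for equal distribution of the compound between mobile and stationary phases.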

Chain of Mitogen-activated protein kinase 14 (Q16539 whole entry): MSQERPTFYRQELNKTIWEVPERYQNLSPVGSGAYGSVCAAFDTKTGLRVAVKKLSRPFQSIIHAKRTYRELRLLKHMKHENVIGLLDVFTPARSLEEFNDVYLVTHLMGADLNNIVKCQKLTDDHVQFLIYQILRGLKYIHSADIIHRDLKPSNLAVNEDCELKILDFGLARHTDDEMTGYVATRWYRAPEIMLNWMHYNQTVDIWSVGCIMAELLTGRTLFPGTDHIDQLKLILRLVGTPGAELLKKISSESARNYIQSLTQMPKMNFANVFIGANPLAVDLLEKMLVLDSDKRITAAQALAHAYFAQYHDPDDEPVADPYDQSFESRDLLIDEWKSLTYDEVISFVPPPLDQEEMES

SMILES: Nc1cc(F)ccc1Nc1ccc2c(c1)OCc1ccccc1C2=O
- IC50 [1]: 40 nM

SMILES: Nc1ccccc1Nc1ccc2c(c1)OCc1ccccc1C2=O
- CHI [3]: 75.2%

SMILES: Nc1cc(F)ccc1Nc1ccc2c(c1)CCc1ccccc1C2=O
- CHI [3]: 82.8%
- IC50 [1]: 130 nM

SMILES: Nc1ccccc1Nc1ccc2c(=O)c3cnccc3ccc2c1
- CHI [3]: 71.4%
- IC50 [1]: 1950 nM

SMILES: O=c1c2ccc(Nc3ccc(F)cc3F)cc2ccc2ncccc12
- CHI [3]: 82.9%
- IC50 [1]: 330 nM

SMILES: Nc1ccccc1Nc1ccc2c(c1)CCc1ncccc1C2=O
- solubility [2]: 1200 µg/mL (≈ 3800 µM)
- CHI [3]: 73.9%
- IC50 [1]: 310 nM

SMILES: Nc1ccccc1Nc1ccc2c(c1)OCc1ncccc1C2=O
- CHI [3]: 69%
- IC50 [1]: 2680 nM

SMILES: Nc1cc(F)ccc1Nc1ccc2c(c1)CCc1ncccc1C2=O
- CHI [3]: 72.9%
- IC50 [1]: 1190 nM

SMILES: O=c1c2ccccc2ccc2cc(Nc3ccc(F)cc3F)ccc12
- CHI [3]: 88.7%
- IC50 [1]: 2530 nM

Second part, the compound after the results:

- solubility [2]: < 10 µg/mL
- CHI [3]: 82.6%
SMILES: Nc1ccccc1Nc1ccc2c(c1)CCc1ccccc1C2=O

- CHI [3]: 65.8%
- IC50 [1]: 440 nM
SMILES: Nc1ccccc1Nc1ccc2c(c1)CCc1cccnc1C2=O

- CHI [3]: 73.4%
- IC50 [1]: 1080 nM
SMILES: Nc1ccccc1Nc1ccc2c(=O)c3cccnc3ccc2c1

- CHI [3]: 70.9%
- IC50 [1]: 2730 nM
SMILES: Nc1cc(F)ccc1Nc1ccc2c(c1)OCc1ncccc1C2=O

- solubility [2]: < 10 µg/mL
- CHI [3]: 88.1%
- IC50 [1]: 130 nM
SMILES: O=C1c2ccccc2CCc2cc(Nc3ccc(F)cc3F)ccc21

- solubility [2]: 486 µg/mL (≈ 1440 µM)
- CHI [3]: 81.2%
- IC50 [1]: 240 nM
SMILES: O=C1c2ccc(Nc3ccc(F)cc3F)cc2CCc2ncccc21

- CHI [3]: 83.2%
- IC50 [1]: 180 nM
SMILES: O=C1c2ccc(Nc3ccc(F)cc3F)cc2OCc2ncccc21
